# Experimental data of several laboratories.
# Each line is one published result; the experiments were not run side by side. pKi: −log10 of the molar value.
# Target: 5-hydroxytryptamine receptor 7 (HTR7, Homo sapiens, UniProt P34969)
# Method: radioligand
Structure (SMILES),observed,notes,pKi
CN1CCN(CCCN2c3ccccc3Sc3ccc(C(F)(F)F)cc32)CC1,ligand displacement,cell membranes,6.30
CNc1nc2cc(OCCCCN3CCC(c4cccc(Cl)c4Cl)CC3)ccc2s1,cell-free assay,,7.02
O=C1c2ccccc2CCN1CCCCN1CCN(c2cccc(Cl)c2Cl)CC1,ligand displacement,,7.68
Cc1nc2sccn2c(=O)c1CCN1CCC(=C(c2ccc(F)cc2)c2ccc(F)cc2)CC1,ligand displacement,cell membranes,6.33
CCc1nc2cc(OCCCCN3CCC(c4cccc(Cl)c4Cl)CC3)ccc2s1,cell-free assay,,6.80
CCCCN1CCC(COC(=O)c2ccc(N)c(OCF)c2)CC1,cell-free assay,,< 5.00
CC1(CCN2CCc3ccccc3C2)Cc2cc(Cl)ccc2C1=O (racemic),ligand displacement,,8.68
O=C(CCCN1CCCN(c2ccc(Cl)cc2)CC1)c1ccc(F)cc1,ligand displacement,,7.11
